Data reported in publication PMC4926610 (Journal of natural products, 2016).
“Also recorded” adds a separate entry of the source.

What was measured:
p97 = p97 (Homo sapiens, UniProt P55072); type: biochemical; details: 100.0 μM compound, 1.0 μM p97, 6 h at 21 °C, then dialysis; Figure 6B
Method in brief: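 Dialysed into assay buffer, fresh buffer 3 times every 2 h. ATPase started with 2.0 mM ATP; aliquots every 10 min up to 1 h into malachite green, citrate-quenched, OD660 converted to phosphate via standard curve, plotted against time.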

chaperonin GroEL = chaperonin GroEL (Escherichia coli, UniProt P0A6F5); assay: Malachite green ATPase assay, GroEL; type: biochemical
[1] = tested on: HEK293 cells stably expressing Ub^G76 VGFP; assay: Ub^G76 VGFP ubiquitin fusion degradation; type: cell-based, human; details: 10.0, 20.0 and 50.0 μM
Method in brief: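 Stable reporter HEK293 lines seeded at 2 × 10^6 cells in phenol-red free DMEM plus 10% FBS, grown 18 h at 37 °C under 5% CO2. Then treated with 10.0, 20.0 or 50.0 μM test compound (0.1% final DMSO). DMSO 0.1% negative control and MG132 10.0 μM positive control were included. GFP-positive cells counted by flow cytometry: 488 nm excitation, 530/30 emission, 10 000 events gated on FSC/SSC.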

p97-cys0 = p97-cys0 (Homo sapiens, UniProt P55072); assay: Malachite green ATPase assay, cysteineless p97; type: biochemical; details: Figure 6A
[2] = target: N-ethylmaleimide sensitive factor (NSF) (Homo sapiens, UniProt P46459); assay: Malachite green ATPase assay, NSF; type: biochemical
p97-C209A = p97-C209A (Homo sapiens, UniProt P55072, C209A); assay: biochemical
p97 (wt-p97) = p97 (wt-p97) (Homo sapiens, UniProt P55072); assay: Malachite green assay for p97 ATPase activity; type: biochemical
Method in brief: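 Hydrolysis started with 2.0 mM ATP at 37 °C. Aliquots taken at 2, 4, 6, 8 and 10 min were quenched in malachite green/ammonium molybdate/HCl/Tween 20 reagent. IC50 was taken from dose–response curves.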

[3] = target: type I AAA+ chaperone ClpX (Escherichia coli, UniProt P0A6H1); assay: Malachite green ATPase assay, ClpX; type: biochemical
[4] = isolated from Rhodotorula glutinis T-110; cited from earlier work

Chain of p97 (P55072 whole entry): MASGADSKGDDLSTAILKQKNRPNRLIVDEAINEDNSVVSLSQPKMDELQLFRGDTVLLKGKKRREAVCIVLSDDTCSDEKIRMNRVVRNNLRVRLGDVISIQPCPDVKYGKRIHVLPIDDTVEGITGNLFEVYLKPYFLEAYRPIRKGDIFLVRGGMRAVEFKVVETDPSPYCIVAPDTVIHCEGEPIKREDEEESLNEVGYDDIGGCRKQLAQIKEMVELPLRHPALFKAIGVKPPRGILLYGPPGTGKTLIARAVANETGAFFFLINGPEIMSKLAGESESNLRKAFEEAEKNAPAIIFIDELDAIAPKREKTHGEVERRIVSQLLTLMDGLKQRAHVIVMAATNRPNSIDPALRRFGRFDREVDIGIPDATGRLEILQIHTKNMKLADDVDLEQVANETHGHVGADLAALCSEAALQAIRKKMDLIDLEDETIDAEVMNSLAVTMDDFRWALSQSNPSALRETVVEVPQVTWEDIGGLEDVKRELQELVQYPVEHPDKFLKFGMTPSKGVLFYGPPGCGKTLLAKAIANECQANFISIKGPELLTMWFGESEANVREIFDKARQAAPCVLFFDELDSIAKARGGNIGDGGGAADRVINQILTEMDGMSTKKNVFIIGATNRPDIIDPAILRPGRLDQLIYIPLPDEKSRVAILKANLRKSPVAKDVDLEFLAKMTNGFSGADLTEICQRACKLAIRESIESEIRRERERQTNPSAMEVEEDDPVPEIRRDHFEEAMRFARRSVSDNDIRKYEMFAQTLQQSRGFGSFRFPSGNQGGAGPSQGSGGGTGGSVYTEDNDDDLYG
Chain of p97 (wt-p97) (P55072 whole entry): as above
Chain of p97-C209A (P55072 whole entry C209A): as the sequence (P55072 whole entry) above, with C209A counted along it
Chain of type I AAA+ chaperone ClpX (P0A6H1 whole entry): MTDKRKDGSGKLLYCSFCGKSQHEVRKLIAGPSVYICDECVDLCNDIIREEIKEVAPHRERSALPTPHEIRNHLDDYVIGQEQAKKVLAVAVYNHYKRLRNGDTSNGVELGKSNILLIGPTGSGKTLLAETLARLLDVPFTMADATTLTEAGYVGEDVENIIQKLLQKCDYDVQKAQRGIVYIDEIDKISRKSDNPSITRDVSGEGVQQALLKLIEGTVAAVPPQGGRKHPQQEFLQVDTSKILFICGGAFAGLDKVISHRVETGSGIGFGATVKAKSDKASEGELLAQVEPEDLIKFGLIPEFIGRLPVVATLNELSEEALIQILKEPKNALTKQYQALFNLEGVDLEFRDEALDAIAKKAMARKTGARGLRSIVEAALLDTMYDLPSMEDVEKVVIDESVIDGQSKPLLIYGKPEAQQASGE
Chain of chaperonin GroEL (P0A6F5 whole entry, the tested form may be a part): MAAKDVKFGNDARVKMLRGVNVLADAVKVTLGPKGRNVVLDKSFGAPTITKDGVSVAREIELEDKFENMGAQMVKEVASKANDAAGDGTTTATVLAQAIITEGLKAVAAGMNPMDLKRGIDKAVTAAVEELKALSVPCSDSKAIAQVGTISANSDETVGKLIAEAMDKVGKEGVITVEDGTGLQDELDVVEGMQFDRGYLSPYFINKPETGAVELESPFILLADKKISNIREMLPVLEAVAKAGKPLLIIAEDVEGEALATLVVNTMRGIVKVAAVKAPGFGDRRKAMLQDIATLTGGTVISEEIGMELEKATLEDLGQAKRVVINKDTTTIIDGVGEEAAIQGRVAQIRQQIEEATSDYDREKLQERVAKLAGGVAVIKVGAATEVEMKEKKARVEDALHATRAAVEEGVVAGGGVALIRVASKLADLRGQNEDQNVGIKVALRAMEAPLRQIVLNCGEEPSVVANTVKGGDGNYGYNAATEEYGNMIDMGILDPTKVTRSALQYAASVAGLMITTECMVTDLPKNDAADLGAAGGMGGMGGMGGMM
Chain of p97-cys0 (P55072 2-806): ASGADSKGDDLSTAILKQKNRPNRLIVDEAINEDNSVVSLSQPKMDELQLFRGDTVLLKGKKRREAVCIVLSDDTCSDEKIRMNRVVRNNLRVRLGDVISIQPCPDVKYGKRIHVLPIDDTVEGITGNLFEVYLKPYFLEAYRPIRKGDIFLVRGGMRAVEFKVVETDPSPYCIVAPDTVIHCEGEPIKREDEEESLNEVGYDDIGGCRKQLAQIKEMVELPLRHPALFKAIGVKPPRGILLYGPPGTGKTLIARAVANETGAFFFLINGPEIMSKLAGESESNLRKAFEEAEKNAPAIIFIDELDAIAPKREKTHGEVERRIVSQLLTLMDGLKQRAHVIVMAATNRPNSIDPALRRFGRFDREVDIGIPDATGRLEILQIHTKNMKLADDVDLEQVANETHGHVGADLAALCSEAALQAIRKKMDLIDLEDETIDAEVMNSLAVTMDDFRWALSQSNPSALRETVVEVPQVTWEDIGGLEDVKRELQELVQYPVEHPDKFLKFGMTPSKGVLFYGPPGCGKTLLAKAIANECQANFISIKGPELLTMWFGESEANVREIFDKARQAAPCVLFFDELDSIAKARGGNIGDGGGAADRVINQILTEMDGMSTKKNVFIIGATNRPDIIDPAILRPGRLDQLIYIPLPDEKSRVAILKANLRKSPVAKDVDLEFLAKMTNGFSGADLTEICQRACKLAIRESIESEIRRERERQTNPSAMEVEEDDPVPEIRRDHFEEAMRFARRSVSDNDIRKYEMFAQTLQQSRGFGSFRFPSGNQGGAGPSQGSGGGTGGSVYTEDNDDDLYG
Chain of N-ethylmaleimide sensitive factor (NSF) (P46459 whole entry, species assumed): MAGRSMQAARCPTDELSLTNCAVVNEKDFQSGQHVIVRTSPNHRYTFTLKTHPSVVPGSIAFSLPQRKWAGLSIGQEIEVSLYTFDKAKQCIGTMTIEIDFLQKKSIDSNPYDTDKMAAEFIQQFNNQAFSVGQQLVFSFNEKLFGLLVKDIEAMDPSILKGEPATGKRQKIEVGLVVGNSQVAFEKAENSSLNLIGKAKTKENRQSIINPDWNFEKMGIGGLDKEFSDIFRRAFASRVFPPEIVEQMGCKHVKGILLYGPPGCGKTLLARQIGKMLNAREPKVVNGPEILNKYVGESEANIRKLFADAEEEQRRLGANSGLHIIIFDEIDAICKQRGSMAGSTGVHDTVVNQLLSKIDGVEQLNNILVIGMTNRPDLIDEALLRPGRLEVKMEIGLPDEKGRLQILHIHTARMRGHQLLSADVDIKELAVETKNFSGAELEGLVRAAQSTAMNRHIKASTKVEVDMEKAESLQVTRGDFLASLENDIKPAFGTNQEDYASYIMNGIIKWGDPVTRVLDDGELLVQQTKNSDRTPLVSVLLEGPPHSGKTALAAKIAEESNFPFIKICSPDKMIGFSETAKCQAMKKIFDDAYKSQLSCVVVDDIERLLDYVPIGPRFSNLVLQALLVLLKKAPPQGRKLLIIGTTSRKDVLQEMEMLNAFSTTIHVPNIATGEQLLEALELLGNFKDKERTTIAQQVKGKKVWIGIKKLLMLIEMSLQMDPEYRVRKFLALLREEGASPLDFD

Structure (SMILES): C=C1OC(=O)C2(C1=O)[C@H](/C=C/C=C/CCC)C=C[C@@H](O)[C@@H]2O (mixture of isomers) [compound 2, oxaspirol B]
- inhibition of p97 ATPase after extensive dialysis (reversibility) (p97): No inhibition of p97 was evident after extensive dialysis; also recorded: p97 ATPase activity is restored
- IC50 (chaperonin GroEL): > 200 µM
- rescue of Ub^G76 VGFP reporter (number of GFP positive cells by FACS) [1]: dose-dependent inhibition of GFP fluorescence loss; also recorded: rescued in the presence of 2 in a dose-dependent manner
- activity against cysteine-less p97 variant Cys0 (in words) (p97-cys0): no activity
- IC50 [2]: > 200 µM
- IC50 (p97-C209A): 18 ± 4.7 µM
- effect of ATP concentration on IC50 of p97 inhibition (p97 (wt-p97); data not shown): no effect
- p97 ATPase inhibitory activity (in words) (p97 (wt-p97); malachite green-based ATPase assay): moderate; also recorded: showed activity
- IC50 [3]: > 200 µM

Structure (SMILES): C=C1OC(=O)[C@]2(C1=O)[C@H](/C=C/C=C/CCC)C=C[C@@H](OC(C)=O)[C@@H]2OC(C)=O (single isomer, unassigned; isomer 5a) [5a, 9,10-Diacetyloxaspirol B Isomer 5a]
- IC50 (p97 (wt-p97)): > 200 µM

Structure (SMILES): C=C1OC(=O)[C@@]2(C1=O)[C@H](/C=C/C=C/CCC)C=C[C@@H](OC(C)=O)[C@@H]2OC(C)=O (single isomer, unassigned; isomer 5b) [5b, 9,10-Diacetyloxaspirol B Isomer 5b]
- IC50 (p97 (wt-p97)): > 200 µM

Structure (SMILES): C[C@H]1CCC/C=C/C(=O)c2c(O)cc(O)cc2CC(=O)O1 [dehydrocurvularin, reference compound]
- inhibition of p97 ATPase after extensive dialysis (reversibility) (p97): continued inhibition even after extensive dialysis

Structure (SMILES): CCCC=CC=C[C@@H]1C=C[C@@H](O)[C@H](O)[C@]12C(=O)OC(C)[C@@H]2O (stereo partly drawn) [compound 1, (4R,5R,6R,9R,10R)-6-(hepta-1,3-dien)yl-4,9,10-trihydroxy-3-methyl-2-oxaspiro[4,5]dec-7-en-1-one]
- antibacterial activity (in words) [4]: weakly active
